Laboratory results taken from ChEMBL document CHEMBL1681705, “Optimisation of ITK inhibitors through successive iterative design cycles” (Bioorg Med Chem Lett, 2011).

Legend:
[1] = target: Tyrosine-protein kinase Fyn (Homo sapiens) (UniProt P06241); test: Inhibition of Fyn at 1 uM
Procedure, shortened: (§1)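 Single-point profiling in a panel of 108 kinases. Each selected inhibitor was tested at two concentrations, 0.1 and 1.0 micromolar. Values are reported as inhibition at each concentration.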

[2] = target: T1, Dual specificity mitogen-activated protein kinase kinase 6 (Homo sapiens) (UniProt P52564); test: Inhibition of MKK6 at 1 uM; values are per cent of control
T1 sequence (whole entry): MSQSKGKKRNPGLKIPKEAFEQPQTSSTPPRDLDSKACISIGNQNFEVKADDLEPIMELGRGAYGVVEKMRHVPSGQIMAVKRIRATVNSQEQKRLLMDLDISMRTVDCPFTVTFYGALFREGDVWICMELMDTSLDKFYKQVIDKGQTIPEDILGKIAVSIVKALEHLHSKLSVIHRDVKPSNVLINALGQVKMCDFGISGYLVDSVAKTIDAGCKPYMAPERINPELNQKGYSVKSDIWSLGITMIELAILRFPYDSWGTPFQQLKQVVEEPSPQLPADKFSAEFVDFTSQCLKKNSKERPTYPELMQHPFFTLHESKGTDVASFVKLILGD

[3] = target: RAC-alpha serine/threonine-protein kinase (Homo sapiens) (UniProt P31749); test: Inhibition of PKBalpha at 1 uM; values are per cent of control
Chain of RAC-alpha serine/threonine-protein kinase (Homo sapiens) (P31749 whole entry): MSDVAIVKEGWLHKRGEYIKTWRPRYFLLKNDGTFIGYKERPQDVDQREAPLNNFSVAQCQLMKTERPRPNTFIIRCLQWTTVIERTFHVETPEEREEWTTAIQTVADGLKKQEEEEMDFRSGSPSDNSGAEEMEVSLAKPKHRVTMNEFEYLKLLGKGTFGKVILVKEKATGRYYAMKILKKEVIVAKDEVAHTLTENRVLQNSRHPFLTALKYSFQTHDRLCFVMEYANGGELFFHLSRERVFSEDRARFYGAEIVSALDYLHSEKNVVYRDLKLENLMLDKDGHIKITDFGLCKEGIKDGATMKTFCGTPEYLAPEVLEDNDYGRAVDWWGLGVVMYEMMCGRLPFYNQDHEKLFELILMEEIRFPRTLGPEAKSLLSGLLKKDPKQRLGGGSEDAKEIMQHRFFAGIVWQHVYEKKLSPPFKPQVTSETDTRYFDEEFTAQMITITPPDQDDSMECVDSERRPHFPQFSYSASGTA

[4] = target: Interleukin-1 receptor-associated kinase 1 (Homo sapiens) (UniProt P51617); test: Inhibition of IRAK1 at 1 uM; procedure, shortened: as §1
Chain of Interleukin-1 receptor-associated kinase 1 (Homo sapiens) (P51617 whole entry, looked up): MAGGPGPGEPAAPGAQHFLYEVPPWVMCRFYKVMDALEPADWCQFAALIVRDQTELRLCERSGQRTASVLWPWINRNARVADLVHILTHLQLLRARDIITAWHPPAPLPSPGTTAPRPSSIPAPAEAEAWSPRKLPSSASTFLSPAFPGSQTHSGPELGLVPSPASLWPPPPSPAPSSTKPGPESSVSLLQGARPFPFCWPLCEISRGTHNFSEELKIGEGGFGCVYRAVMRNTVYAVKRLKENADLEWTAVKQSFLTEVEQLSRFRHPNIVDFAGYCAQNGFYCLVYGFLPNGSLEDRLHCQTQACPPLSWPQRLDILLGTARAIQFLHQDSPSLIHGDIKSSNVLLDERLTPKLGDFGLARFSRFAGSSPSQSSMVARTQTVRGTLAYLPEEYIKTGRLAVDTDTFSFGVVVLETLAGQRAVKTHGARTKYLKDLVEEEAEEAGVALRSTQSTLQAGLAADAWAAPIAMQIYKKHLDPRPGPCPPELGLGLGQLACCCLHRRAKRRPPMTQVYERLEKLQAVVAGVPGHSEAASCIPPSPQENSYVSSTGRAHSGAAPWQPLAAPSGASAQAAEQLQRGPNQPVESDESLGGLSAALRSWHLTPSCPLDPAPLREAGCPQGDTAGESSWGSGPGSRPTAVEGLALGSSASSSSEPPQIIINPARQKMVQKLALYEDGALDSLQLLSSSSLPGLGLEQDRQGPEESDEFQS

[5] = target: T2, Serine/threonine-protein kinase Nek2 (Homo sapiens) (UniProt P51955); test: Inhibition of NEK2 at 1 uM; values are per cent of control
T2 sequence (whole entry): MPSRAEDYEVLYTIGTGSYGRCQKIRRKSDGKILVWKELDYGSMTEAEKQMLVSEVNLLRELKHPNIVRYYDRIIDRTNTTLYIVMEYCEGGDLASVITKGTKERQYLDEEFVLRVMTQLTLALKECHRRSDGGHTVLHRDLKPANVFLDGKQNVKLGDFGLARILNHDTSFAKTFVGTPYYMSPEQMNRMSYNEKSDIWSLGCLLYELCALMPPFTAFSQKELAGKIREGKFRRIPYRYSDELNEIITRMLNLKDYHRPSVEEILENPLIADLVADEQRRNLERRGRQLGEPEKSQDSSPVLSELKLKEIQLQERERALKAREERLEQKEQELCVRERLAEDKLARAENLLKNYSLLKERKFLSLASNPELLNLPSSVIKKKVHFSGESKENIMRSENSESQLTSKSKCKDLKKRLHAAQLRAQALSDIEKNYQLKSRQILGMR

[6] = target: T3, Protein kinase C epsilon type (Homo sapiens) (UniProt Q02156); test: Inhibition of PKCepsilon at 0.1 uM; values are per cent of control
T3 sequence (whole entry): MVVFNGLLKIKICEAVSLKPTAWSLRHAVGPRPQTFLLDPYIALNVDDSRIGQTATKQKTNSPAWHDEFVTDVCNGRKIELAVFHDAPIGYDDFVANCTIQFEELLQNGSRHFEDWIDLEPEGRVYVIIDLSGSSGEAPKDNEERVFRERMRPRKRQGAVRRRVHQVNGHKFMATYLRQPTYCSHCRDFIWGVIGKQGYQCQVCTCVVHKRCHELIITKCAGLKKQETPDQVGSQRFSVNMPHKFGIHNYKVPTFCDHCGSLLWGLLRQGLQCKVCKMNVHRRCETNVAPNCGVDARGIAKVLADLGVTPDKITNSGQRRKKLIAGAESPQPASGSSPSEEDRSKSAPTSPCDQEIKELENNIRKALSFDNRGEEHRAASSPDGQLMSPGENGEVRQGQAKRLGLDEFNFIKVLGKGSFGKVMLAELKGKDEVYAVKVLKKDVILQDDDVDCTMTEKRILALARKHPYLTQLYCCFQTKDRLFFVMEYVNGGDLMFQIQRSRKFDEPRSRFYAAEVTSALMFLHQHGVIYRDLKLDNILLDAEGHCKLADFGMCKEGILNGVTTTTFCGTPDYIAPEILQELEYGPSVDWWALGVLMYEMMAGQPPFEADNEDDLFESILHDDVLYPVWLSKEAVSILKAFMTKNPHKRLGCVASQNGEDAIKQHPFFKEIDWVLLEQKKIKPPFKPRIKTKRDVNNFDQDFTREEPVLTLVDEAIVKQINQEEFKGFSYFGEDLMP

[7] = target: Insulin receptor (Homo sapiens) (UniProt P06213); test: Inhibition of IR at 0.1 uM; values are per cent of control
Chain of Insulin receptor (Homo sapiens) (P06213 28-758 limits assumed): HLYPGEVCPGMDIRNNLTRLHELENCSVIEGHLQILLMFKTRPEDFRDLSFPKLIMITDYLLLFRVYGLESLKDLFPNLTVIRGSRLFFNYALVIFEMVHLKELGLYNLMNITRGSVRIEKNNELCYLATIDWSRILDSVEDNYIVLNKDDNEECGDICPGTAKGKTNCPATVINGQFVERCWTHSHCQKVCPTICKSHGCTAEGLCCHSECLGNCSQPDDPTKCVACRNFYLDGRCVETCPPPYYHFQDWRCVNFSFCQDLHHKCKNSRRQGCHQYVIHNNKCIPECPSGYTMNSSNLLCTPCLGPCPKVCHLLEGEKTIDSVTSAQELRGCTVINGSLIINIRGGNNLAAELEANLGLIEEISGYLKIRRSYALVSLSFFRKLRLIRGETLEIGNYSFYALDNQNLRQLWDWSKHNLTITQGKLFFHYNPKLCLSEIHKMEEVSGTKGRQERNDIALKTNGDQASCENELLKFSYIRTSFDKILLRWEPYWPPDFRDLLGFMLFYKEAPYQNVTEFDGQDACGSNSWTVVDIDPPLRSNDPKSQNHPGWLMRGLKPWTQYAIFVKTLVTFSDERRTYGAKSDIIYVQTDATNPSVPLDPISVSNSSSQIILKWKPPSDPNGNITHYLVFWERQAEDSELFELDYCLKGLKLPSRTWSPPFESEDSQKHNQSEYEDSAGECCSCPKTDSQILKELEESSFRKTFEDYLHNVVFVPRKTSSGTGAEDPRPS
Chain of Insulin receptor (Homo sapiens) (P06213 763-1382 limits assumed): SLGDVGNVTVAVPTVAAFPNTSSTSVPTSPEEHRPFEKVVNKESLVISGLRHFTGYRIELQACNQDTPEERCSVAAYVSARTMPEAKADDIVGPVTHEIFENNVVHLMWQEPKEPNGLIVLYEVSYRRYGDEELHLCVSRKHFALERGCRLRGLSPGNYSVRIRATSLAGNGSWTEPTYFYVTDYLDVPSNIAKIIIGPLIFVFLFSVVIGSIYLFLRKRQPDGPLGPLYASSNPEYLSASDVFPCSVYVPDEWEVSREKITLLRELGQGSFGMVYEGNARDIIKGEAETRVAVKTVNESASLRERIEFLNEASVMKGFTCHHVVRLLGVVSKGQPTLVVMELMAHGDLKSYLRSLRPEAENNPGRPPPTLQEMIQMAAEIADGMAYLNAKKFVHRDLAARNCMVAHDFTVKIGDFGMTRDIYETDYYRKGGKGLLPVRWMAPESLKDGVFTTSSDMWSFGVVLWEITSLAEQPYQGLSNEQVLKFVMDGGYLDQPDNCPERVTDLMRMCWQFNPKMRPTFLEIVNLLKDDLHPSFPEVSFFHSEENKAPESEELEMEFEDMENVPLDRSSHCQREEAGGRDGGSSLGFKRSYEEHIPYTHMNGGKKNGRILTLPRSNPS

[8] = target: Insulin receptor (Homo sapiens) (UniProt P06213); test: Inhibition of IR at 1 uM; values are per cent of control
[9] = target: 3-phosphoinositide-dependent protein kinase 1 (Homo sapiens) (UniProt O15530); test: Inhibition of PDK1 at 1 uM; values are per cent of control
Chain of 3-phosphoinositide-dependent protein kinase 1 (Homo sapiens) (O15530 whole entry, looked up): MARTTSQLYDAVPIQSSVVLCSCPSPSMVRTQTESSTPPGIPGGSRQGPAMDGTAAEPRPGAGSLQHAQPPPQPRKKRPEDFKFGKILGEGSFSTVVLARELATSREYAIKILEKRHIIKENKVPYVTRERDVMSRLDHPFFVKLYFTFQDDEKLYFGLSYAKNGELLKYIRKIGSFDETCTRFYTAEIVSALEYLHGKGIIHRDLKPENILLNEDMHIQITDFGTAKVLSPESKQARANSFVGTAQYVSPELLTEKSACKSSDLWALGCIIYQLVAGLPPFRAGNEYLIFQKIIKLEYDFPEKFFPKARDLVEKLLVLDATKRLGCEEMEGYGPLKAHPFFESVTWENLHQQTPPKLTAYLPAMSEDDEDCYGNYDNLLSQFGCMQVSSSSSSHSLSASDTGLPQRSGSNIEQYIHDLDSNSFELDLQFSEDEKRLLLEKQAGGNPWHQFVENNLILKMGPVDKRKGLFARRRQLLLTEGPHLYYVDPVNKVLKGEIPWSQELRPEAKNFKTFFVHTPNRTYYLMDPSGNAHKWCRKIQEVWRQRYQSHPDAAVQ

[10] = target: Fibroblast growth factor receptor 2 (Homo sapiens) (UniProt P21802); test: Inhibition of FGFR2 at 0.1 uM; values are per cent of control
Chain of Fibroblast growth factor receptor 2 (Homo sapiens) (P21802 22-821 limits assumed): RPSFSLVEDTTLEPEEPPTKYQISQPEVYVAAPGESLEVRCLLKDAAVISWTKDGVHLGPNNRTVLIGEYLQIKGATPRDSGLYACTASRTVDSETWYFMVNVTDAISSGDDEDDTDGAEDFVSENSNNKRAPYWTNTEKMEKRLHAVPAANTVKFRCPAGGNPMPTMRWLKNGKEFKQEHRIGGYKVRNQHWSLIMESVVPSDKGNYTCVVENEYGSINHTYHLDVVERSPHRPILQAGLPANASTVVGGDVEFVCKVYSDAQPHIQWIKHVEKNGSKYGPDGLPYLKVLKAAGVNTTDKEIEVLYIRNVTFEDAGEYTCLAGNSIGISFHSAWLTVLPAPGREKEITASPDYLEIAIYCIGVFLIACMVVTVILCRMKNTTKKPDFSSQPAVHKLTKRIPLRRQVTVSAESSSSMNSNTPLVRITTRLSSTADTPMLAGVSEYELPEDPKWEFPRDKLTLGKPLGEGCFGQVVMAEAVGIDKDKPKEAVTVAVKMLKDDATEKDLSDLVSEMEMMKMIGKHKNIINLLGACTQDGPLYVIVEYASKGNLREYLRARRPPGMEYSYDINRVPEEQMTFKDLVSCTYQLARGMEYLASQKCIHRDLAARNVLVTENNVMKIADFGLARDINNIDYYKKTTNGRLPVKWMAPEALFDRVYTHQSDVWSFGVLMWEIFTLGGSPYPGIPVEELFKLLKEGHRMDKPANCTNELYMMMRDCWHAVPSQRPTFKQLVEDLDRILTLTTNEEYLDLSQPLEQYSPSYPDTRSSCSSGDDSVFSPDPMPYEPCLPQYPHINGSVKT

[11] = target: Serine/threonine-protein kinase pim-1 (Homo sapiens) (UniProt P11309); test: Inhibition of Pim-1 at 0.1 uM; values are per cent of control
Chain of Serine/threonine-protein kinase pim-1 (Homo sapiens) (P11309 whole entry, looked up): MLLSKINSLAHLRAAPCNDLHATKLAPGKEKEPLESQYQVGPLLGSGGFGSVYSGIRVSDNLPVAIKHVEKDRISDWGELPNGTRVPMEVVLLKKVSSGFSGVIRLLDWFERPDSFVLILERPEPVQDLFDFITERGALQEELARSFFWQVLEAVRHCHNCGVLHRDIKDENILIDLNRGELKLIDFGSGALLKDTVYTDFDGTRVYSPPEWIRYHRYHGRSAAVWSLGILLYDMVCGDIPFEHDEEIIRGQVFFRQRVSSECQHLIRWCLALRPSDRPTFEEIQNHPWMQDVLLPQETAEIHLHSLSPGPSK

Chain of Tyrosine-protein kinase Fyn (Homo sapiens) (P06241 2-537 limits assumed): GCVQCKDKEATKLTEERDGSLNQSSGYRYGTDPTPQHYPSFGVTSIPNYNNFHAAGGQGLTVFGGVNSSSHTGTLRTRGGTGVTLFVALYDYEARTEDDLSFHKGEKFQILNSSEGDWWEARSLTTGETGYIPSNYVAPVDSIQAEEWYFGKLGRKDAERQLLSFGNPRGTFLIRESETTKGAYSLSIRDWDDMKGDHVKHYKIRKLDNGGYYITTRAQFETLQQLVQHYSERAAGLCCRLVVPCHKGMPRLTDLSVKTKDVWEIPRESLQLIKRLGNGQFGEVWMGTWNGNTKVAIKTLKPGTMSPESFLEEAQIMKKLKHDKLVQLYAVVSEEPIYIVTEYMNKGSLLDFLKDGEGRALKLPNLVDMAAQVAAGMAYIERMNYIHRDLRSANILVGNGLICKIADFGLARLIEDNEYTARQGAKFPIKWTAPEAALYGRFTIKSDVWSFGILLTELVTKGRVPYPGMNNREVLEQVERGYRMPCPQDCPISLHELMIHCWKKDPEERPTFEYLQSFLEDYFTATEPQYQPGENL

inhibition [1] [%] | residual activity [2] [%] | residual activity [3] [%] | inhibition [4] [%] | residual activity [5] [%] | residual activity [6] [%] | residual activity [7] [%] | residual activity [8] [%] | residual activity [9] [%] | residual activity [10] [%] | residual activity [11] [%] | Structure (SMILES)
4 | 85 | 86 | 9 | 68 | 86 | 93 | 60 | 40 | 51 | 106 | Cc1ccc2cc(-c3n[nH]c4ccc(NC5CCN(Cc6ccccc6)CC5)cc34)[nH]c2c1
0 | 15 | 69 | 7 | 36 | 30 | 93 | 66 | 10 | 8 | 100 | Cc1ccc2cc(-c3n[nH]c4ccc(NC5CCNC5)cc34)[nH]c2c1 (configuration not stated)
